Screening results: PubChem BioAssay, several laboratories
STAT3 blocker = IL-6 driven STAT3 reporter inhibitors, primary screen, U3A cells, luciferase, luminescence, MLSCN library | inhibition, % at 5.5 µM | AID 862, 2007 | IL-6 STAT3-luciferase reporter; host cell line lacks STAT1 | 190,000 tested, 0.89% active;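 active means inhibition above the mean inhibition across all screened compounds plus 3 SD, cut at about 44% in these data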
APP 5'UTR act = activators of APP 5'UTR luciferase reporter, primary screen, SH-SY5Y cells; activation, % at 2 µM; SH-SY5Y APP 5'UTR luciferase reporter, luminescence; zero percent = DMSO vehicle wells; 190,000 tested, 1% active; AID 1276, 2008;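 active means activation above a set limit, based on mean plus 3 SD of controls, cut at about 140% in these data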
STAT1 inh-1 = STAT1 signaling inhibitors, primary screen, cell-based, HTS, luciferase reporter | 200,000 tested, 0.35% active | AID 920, 2007 | inhibition, % at 5.5 µM | NIH 3T3 STAT1-luciferase reporter, IFN-gamma, luminescence;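 active means inhibition above a set limit, the mean inhibition across all tested compounds plus 3 SD, cut at about 34% in these data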
STAT1 activator = STAT1 signaling activators, primary screen, cell-based, HTS, luciferase reporter. AID 932, 2007. NIH 3T3 STAT1-luciferase reporter, IFN-gamma, luminescence; 100% = IFN-gamma alone, no compound. 200,000 tested, 2.6% active. activation (% of control), % at 5.5 µM;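 active means activation above the screen-wide mean activation plus 3 SD, cut at about 130% in these data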
STAT3 act = IL-6 driven STAT3 reporter potentiators, primary screen, U3A cells, luciferase, luminescence, MLSCN library. 190,000 tested, 0.91% active. IL-6 STAT3-luciferase reporter; 100% = signal with IL-6 EC80 alone. activation (% of control), % at 5.6 µM;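 active means activation above the screen-wide mean of compound activation plus 3 SD, cut at about 130% in these data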
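Material: STAT1-lacking human U3A cells, STAT3 luciferase reporter | Benchmarks: IL-6-only wells as 100% reference | Probe or stimulus: IL-6 (33 ng/mL) | Timing: Compound 1 h, then IL-6 6 h at 37 °C | Detection: Luminescence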
NF-kB expr up = activators of NF-kB expression in neurons, primary screen, cell-based, HTS; human neuronal cells, NF-kB reporter expression; stronger effect = higher value; fold change at 12.5 µM; 190,000 tested, 1.6% active; AID 1239, 2008; in the data active means fold change above about 3.3
STAT1 inh-2 = STAT1 signaling inhibitors, confirmation, cell-based, HTS, luciferase reporter; NIH 3T3 STAT1-luciferase reporter, IFN-gamma, luminescence; 200 tested, 55% active; inhibition, % at 5.5 µM; shares compounds with STAT1 inh-1; AID 1263, 2008;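 active means triplicate mean inhibition exceeding the hit cutoff computed for the primary STAT1 screen, cut at about 35% in these data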
NFkB inh STAT1ct = NF-kB reporter inhibitors, TNF-alpha stimulated, counter-screen for STAT1 inhibitor project, cell-based, HEK293T, luciferase luminescence; shares compounds with STAT1 inh-1; TNF-alpha induced; inhibition, % at 5.7 µM; 200 tested, 30% active; AID 1303, 2008;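 active means inhibition above the mean of solvent-only control wells plus 3 SD of those wells, cut at about 15% in these data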
STAT3 inh STAT1c = STAT3 reporter inhibition by STAT1 hits, counter-screen for STAT1 inhibitor project, U3A cells, luciferase, luminescence, triplicate; shares compounds with STAT1 inh-1; 200 tested, 20% active; inhibition, % at 5.7 µM; IL-6 STAT3 luciferase reporter; cells lacking STAT1; AID 1310, 2008;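 active means inhibition above the mean of solvent-only control wells plus 3 SD, set per campaign, cut at about 25% in these data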
A number is an active result; . = inactive; / = no result shown. An excerpt weighted towards active compounds, which were near 4.9% of everything screened.

SMILES | STAT3 blocker | APP 5'UTR act | STAT1 inh-1 | STAT1 activator | STAT3 act | NF-kB expr up | STAT1 inh-2 | NFkB inh STAT1ct | STAT3 inh STAT1c
CCOC(=O)c1c(C)sc2c1N(C(=O)CCl)c1cc(Cl)ccc1S2 | . | . | 36 | . | . | . | 40 | 30 | .
CCOC(=O)c1sc(N(Cc2ccccc2)C(=O)COC(=O)c2ccc(O)cc2)nc1C | . | . | 58 | . | . | . | 59 | 57 | .
Cc1ccccc1-c1noc(N)c1C#N | . | . | 35 | . | . | . | 42 | . | .
CCCN1C(=O)/C(=C\C=C2/Sc3ccccc3N2CC)SC1=S | . | . | . | . | . | . | / | / | /
CC(C)C(=O)Nc1ccc(-c2nc3ccccc3c(=O)o2)cc1 | . | . | 38 | . | . | . | . | . | .
CCOC(=O)N1CCN(C(=O)c2ccc(CSc3ccc(Cl)cc3)cc2)CC1 | . | . | 38 | . | . | . | 39 | . | .
CN1CCN(Cc2nc3ccccc3c(=O)n2Cc2nc(-c3ccccc3F)cs2)CC1 | . | . | 50 | . | . | . | 51 | . | .
CN1CCN(Cc2nc3ccccc3c(=O)n2Cc2nc(-c3ccc4ccccc4c3)cs2)CC1 | . | . | 45 | . | . | 16 | 40 | . | .
CN1CCN(Cc2nc3ccccc3c(=O)n2Cc2nc(-c3cccc([N+](=O)[O-])c3)cs2)CC1 | . | . | 62 | . | . | . | 38 | . | .
NC1=NC(=O)/C(=C/c2c(OS(=O)(=O)c3ccc(Cl)cc3)ccc3ccccc23)S1 | . | . | . | . | . | . | / | / | /
COc1ccc(CCNc2ncnc3cc(OC)c(OC)cc23)cc1OC | . | . | 35 | . | . | . | 36 | . | .
COC(=O)CNC(c1ccccc1)c1cc(C)ccc1NC(=O)c1cccc(Cl)c1 (centres undefined) | . | . | . | . | . | . | / | / | /
O=C(c1ccc(Cl)cc1)N1CCN(c2ccnc3cc(Cl)ccc23)CC1 | . | . | 48 | . | . | . | 47 | . | .
C=CCOC(=O)C1=C[C@@H](c2cn(C(C)=O)c3ccccc23)C[C@@H](OCCCCO)O1 | / | . | . | . | / | . | . | . | .
CN(C)S(=O)(=O)c1ccc(N2CCCC2)c(C(=O)N2CCN(c3ccc([N+](=O)[O-])cc3)CC2)c1 | . | . | . | . | . | . | / | / | /
Cc1ccc(-c2cc(N)n[nH]2)cc1 | . | . | . | . | . | . | / | / | /
CC1(C)C(=O)OC(/C=C\c2cccc([N+](=O)[O-])c2)C(C)(C)C1=O (centres undefined) | . | . | . | . | . | . | / | / | /
CCOC(=O)CC1(c2ccccc2)CCOC(C)(C)C1 (centres undefined) | . | . | . | . | . | . | / | / | /
Cc1ccc(CNC(=O)COC(=O)CCCOc2ccc(Cl)cc2Cl)cc1 | . | . | . | . | . | . | / | / | /
O=C(N/N=C/c1ccncc1)c1nn(Cc2ccccc2)c(=O)c2ccccc12 | . | . | 39 | . | . | . | . | . | .
COC(=O)c1sccc1-n1cccc1C(=O)C(=O)N1CC(C)OC(C)C1 (centres undefined) | . | . | . | . | . | . | / | / | /
COc1ccc2nc(-c3ccco3)c(-c3ccco3)nc2c1 | . | . | . | . | . | . | / | / | /
CCCC(=O)Nc1cccc(-c2nc3ccccc3c(=O)o2)c1 | . | . | 37 | . | . | 3.9 | . | . | .
CCOc1ncccc1C(=O)Nc1cccc(Cl)c1Cl | . | . | . | . | . | . | / | / | /
c1cn(-c2ccc(-c3ccnc4ncnn34)cc2)cn1 | . | . | . | . | . | . | / | / | /
SMILES | STAT3 blocker | APP 5'UTR act | STAT1 inh-1 | STAT1 activator | STAT3 act | NF-kB expr up | STAT1 inh-2 | NFkB inh STAT1ct | STAT3 inh STAT1c
CCOC(=O)c1ccc(NC(=O)c2cc3ccccc3o2)cc1 | . | . | . | . | . | . | / | / | /
COc1ccc(-n2c(-c3ccc(Br)cc3)c[n+]3c2CCCCC3)cc1 | . | . | 40 | . | . | . | . | . | .
Cc1cc(C(=O)COC(=O)CNC(=O)c2ccccc2)c(C)n1CC1CCCO1 (centres undefined) | . | . | 37 | . | . | . | . | . | .
CCOC(=O)/C(=C/C=C1\Sc2cc(C)c(C)cc2N1CC)C(C)=O | . | . | 40 | . | . | . | 40 | . | 27
CN(C)Cc1nc2ccccc2c(=O)n1Cc1nc(C(C)(C)C)cs1 | . | . | 53 | . | . | . | . | . | .
Cn1cc([N+](=O)[O-])c(C(=O)N/N=C\c2c[nH]c3ccccc23)n1 | . | . | . | . | . | . | / | / | /
COc1ccc(N/N=C(\C#N)C(=N)SCc2ccccc2)cc1 | . | . | 37 | . | . | . | . | 59 | .
CC(=O)c1ccc(NC(=O)Nc2ccncc2)cc1 | . | . | . | . | . | . | / | / | /
CCc1cc2c(=O)n(-c3ccccc3)cnc2s1 | . | / | . | . | . | . | / | / | /
CCc1c(C)nc(SC(C(=O)O)c2ccccc2)c(C#N)c1C (centres undefined) | . | . | . | . | . | . | / | / | /
N#Cc1sc2nc(-c3ccccc3)cc(-c3ccco3)c2c1N | . | . | . | . | . | . | / | / | /
O=C(O)c1ccc2c(c1)C(=O)N(c1cccc(C(=O)/C=C/c3ccccc3)c1)C2=O | . | . | . | . | . | . | / | / | /
CCC(=O)NC(=S)Nc1ccc(NC(=S)NC(=O)c2ccccc2)cc1 | . | . | 83 | . | . | . | 53 | 38 | .
N#CC(C#N)=C(Nc1ccc(F)cc1)SCc1cccc(Br)c1 | . | . | 39 | . | . | . | 52 | 16 | 43
Cc1ccc(/C=C2/SC(=S)N(CCCC(=O)Nc3ccc(O)cc3)C2=O)cc1 | . | . | 40 | . | . | . | 39 | 54 | .
Cc1ccc(NC(=O)CS(=O)CC(=O)N(c2ccc(C)cc2)C(C)C(=O)NC2CCCCC2)cc1 (centres undefined) | . | . | . | . | . | . | / | / | /
